Experimental findings from ChEMBL document CHEMBL1131609, “Syntheses and structure-activity relationships of novel retinoid X receptor agonists” (J Med Chem, 1998) are described below.

Assay [1] concerns the target T1, Retinoic acid receptor beta (Homo sapiens) (UniProt P10826).
T1 sequence (whole entry): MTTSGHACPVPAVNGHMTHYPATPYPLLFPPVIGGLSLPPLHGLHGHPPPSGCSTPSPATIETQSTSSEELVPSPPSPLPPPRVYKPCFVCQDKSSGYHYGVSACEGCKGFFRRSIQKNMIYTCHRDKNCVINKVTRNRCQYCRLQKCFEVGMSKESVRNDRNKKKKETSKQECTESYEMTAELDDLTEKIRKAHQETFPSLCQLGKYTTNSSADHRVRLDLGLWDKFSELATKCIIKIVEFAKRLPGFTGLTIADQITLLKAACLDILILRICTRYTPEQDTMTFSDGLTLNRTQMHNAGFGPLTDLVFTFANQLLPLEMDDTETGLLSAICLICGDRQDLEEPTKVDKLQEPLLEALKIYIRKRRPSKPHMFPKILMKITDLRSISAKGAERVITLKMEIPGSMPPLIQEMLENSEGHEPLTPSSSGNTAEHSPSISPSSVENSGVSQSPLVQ
Nature of the assay: Percent maximal induction of human RAR-beta receptor relative to ATRA; Inactive. It counts as functional.

The target in assay [2] is T2, Retinoic acid receptor alpha (Homo sapiens) (UniProt P10276).
T2 sequence (whole entry): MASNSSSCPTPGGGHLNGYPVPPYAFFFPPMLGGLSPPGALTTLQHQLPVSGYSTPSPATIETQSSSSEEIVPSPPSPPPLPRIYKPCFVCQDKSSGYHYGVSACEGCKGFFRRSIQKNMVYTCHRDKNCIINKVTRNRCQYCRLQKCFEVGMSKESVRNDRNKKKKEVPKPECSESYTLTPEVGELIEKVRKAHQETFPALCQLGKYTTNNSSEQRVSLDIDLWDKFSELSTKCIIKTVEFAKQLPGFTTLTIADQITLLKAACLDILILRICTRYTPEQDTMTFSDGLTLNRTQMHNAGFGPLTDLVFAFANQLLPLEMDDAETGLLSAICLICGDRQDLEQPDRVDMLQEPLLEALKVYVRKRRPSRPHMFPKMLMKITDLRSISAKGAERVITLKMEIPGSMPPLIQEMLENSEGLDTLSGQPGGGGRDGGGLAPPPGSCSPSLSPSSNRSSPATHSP
Nature of the assay: Relative EC30 for human RAR-alpha receptor as EC30(compound) divided by EC30(ATRA); Inactive.

Assay [3] concerns the target T2, Retinoic acid receptor alpha (Homo sapiens). In words: Percent maximal induction of human RAR-alpha receptor relative to ATRA; Inactive. It counts as functional.
Assay [4] addresses T3, Retinoic acid receptor gamma (Homo sapiens) (UniProt P13631).
T3 sequence (whole entry): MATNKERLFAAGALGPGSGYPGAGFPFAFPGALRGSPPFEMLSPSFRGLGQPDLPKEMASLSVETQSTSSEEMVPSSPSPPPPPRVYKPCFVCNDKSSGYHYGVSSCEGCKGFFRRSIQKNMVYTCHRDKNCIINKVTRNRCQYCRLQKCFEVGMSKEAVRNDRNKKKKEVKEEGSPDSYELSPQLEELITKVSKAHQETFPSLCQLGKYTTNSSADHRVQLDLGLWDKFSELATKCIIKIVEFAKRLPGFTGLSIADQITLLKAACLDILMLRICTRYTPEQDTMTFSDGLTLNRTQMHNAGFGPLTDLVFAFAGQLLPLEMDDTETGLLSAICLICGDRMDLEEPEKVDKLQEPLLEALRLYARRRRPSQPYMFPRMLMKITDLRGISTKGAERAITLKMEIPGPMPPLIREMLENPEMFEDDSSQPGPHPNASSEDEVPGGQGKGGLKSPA
In words: Relative EC30 for human RAR-gamma receptor as EC30(compound) divided by EC30(ATRA); Inactive.

For assay [5], the target named is T3, Retinoic acid receptor gamma (Homo sapiens). In words: Percent maximal induction of human RAR-gamma receptor relative to ATRA; Inactive. Format: functional.
Assay [6] deals with T1, Retinoic acid receptor beta (Homo sapiens). Nature of the assay: Relative EC30 for human RAR-beta receptor as EC30(compound) divided EC30(ATRA); Inactive.
Assay [7] has the same target. In words: Relative EC30 for human RAR-beta receptor as EC30(compound) divided by EC30(ATRA).
The target in assay [8] is T3, Retinoic acid receptor gamma (Homo sapiens). Nature of the assay: Relative EC30 for human RAR-gamma receptor as EC30(compound) divided by EC30(ATRA); inactive.
In assay [9] the target is T1, Retinoic acid receptor beta (Homo sapiens). In words: Relative IC50 for human RAR-beta receptor IC50(compound) divided by IC50(ATRA). In outline: (§1)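 Competitive binding used nuclear extracts of BHK clones stably expressing human RAR-α, β or γ, selected in 250 nM methotrexate. Extracts were incubated with [³H]-ATRA (added as 10 nM solution) and unlabeled compound for 16 h at 4 °C. Free ligand was removed with charcoal/dextran, and the supernatant was counted. Nonspecific binding was taken as binding with 1000-fold excess unlabeled ligand. IC50 from logarithmic plots was divided by the IC50 of ATRA.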

Assay [10] concerns the target T2, Retinoic acid receptor alpha (Homo sapiens). In words: Relative IC50 for human RAR-alpha receptor as IC50(compound) divided by IC50(ATRA). In outline: as §1
Assay [11] deals with T3, Retinoic acid receptor gamma (Homo sapiens). Nature of the assay: Relative IC50 for human RAR-gamma receptor as IC50(compound) divided by IC50(ATRA). In a few lines:
as §1

Active and inactive are the calls of the source. No cut-off for these calls is given here.

Regarding `CCCC\C(=C(F)/C=C/C(C)=C/C(=O)O)c1ccc2c(c1)CCCN2C(C)C`, the Efficacy result in [1], in [3] and in assay [5] was “inactive” in each case. Also, the “Relative EC30” value in [2], in assay [4] and in assay [6] was “inactive” throughout.

As to `CC\C(=C(F)/C=C/C(C)=C/C(=O)O)c1ccc2c(c1)CCCN2C(C)C`, the Efficacy entry in [3] and in assay [5] was “inactive” in each case. In [7], this molecule had a Relative EC30 of 1600.

As to `CCC\C(=C(F)/C=C/C(C)=C/C(=O)O)c1ccc2c(c1)CCCN2C(C)C`, the “Relative EC30” value in assay [2] and in assay [8] was “inactive” each time. The Efficacy entry in assay [3] and in assay [5] was “inactive” in each case.

As to `CC(/C=C/C=C(\C)c1ccc2c(c1)CCCN2C(C)C)=C\C(=O)O`, the results for the Relative IC50 in assay [9], in assay [10] and in [11] were 432, 372 and 187, respectively.
